Laboratory results taken from ChEMBL document CHEMBL4364311, “Variations on a scaffold - Novel GABAA receptor modulators” (Eur J Med Chem, 2019).
The source made the active and inactive calls. The rule behind the calls is not given here.

Assays:
[1] = target: T1, Gamma-aminobutyric acid receptor subunit alpha-1/beta-3 (Rattus norvegicus) (UniProt P62813+P63079); test: (§1) Positive allosteric modulator activity at rat alpha1beta3 GABA-A receptor expressed in Xenopus laevis oocytes assessed as increase in GABA-induced chloride current at 10 uM co-applied with GABA at concentration of EC3-5 at -60 mV holding potential by two-microelectrode voltage clamp method relative to control; assay type: cell-based
How it was run: (§2)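 α1 and β3 RNA mixed 1:1 (final 56 ng/μl); collagenase-defolliculated stage 5–6 Xenopus oocytes injected with 2.8 ng mRNA, kept 2–3 days at 18 °C. Two-electrode clamp at −60 mV, room temperature, electrodes 1–3 MΩ with 2 M KCl, NDE perfusion 6 mL/min. GABA titrated to 3–5% of maximal current, co-applied with compound (0.1% DMSO final) until peak response.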

[2] = target: T1, Gamma-aminobutyric acid receptor subunit alpha-1/beta-3 (Rattus norvegicus); test: as §1, with “30” for “10”; assay type: cell-based; how it was run: as §2
[3] = Solubility of the compound in MeOH; assay type: physicochemical
[4] = Solubility of the compound in DMSO; assay type: physicochemical
[5] = target: T1, Gamma-aminobutyric acid receptor subunit alpha-1/beta-3 (Rattus norvegicus); test: as §1, with “1 to 30” for “10”; assay type: cell-based; how it was run: as §2
[6] = Solubility of the compound at 30 uM in NDE medium containing 0.1% DMSO; assay type: physicochemical

For `COc1ccc2[nH]cc3c(=O)n(-c4ccc(C)cc4)nc-3c2c1`, the Efficacy [1] was 719%.

For `CCOC(=O)c1[nH]c2ccccc2c1/N=N/c1ccc(OC)cc1`, the Activity [2] was “inactive”.

In the case of `Cc1ccc(-n2nc3c4cc(Cl)ccc4[nH]cc-3c2=O)cc1`, the Efficacy [1] is reported as 372%.

With `CCOC(=O)c1[nH]c2ccc(Cl)cc2c1/N=N/c1ccc(OC)cc1` the Activity [2] was “inactive”.

In the case of `COc1ccc(-n2nc3c4cc(OC)ccc4[nH]cc-3c2=O)cc1`, the Efficacy [1] is reported as 1120%.

For `COc1ccc2[nH]c(C(=O)O)c(/N=N/c3ccc(C)cc3)c2c1`, the Efficacy [2] was 400%, the solubility [3] was “Soluble” and the Efficacy [1] was 167%. The solubility [4] was “Soluble”, the Activity [5] was “Active” and the solubility [6] was “Soluble”.

For `COc1ccc(/N=N/c2c(C(=O)O)[nH]c3ccc(Cl)cc23)cc1`, the Efficacy [2] was 2000%, the solubility [3] was “Soluble” and the Efficacy [1] was 919%. The solubility [4] was “Soluble”, the Activity [5] was “Active” and the solubility [6] was “Soluble”.

For `COc1ccc(-n2nc3c4cc(Cl)ccc4[nH]cc-3c2=O)cc1`, the Efficacy [1] was 1060%.

In the case of `COc1ccc(/N=N/c2c(C(=O)O)[nH]c3ccccc23)cc1`, the Efficacy [2] is reported as 200%, the solubility [3] is reported as “Soluble” and the solubility [4] is reported as “Soluble”. The solubility [6] was “Soluble”.

In the case of `COc1ccc(/N=N/c2c(C(=O)O)[nH]c3ccc(OC)cc23)cc1`, the Efficacy [2] is reported as 300%, the solubility [3] is reported as “Soluble” and the Efficacy [1] is reported as 196%. For the same molecule, the solubility [4] was “Soluble” and the solubility [6] was “Soluble”.

In the case of `O=C(O)c1[nH]c2ccc(Cl)cc2c1/N=N/c1ccc(Br)cc1`, the Efficacy [2] is reported as 3000%, the solubility [3] is reported as “Soluble” and the solubility [4] is reported as “Soluble”. For the same molecule, the Activity [5] was “Active” and the solubility [6] was “Soluble”.

With `Cc1ccc(/N=N/c2c(C(=O)O)[nH]c3ccc(Cl)cc23)cc1` the Efficacy [2] was 1800%, the solubility [3] was “Soluble” and the Efficacy [1] was 707%. The solubility [4] was “Soluble”, the Activity [5] was “Active” and the solubility [6] was “Soluble”.

In the case of `COc1ccc2[nH]c(C(=O)O)c(/N=N/c3ccc(Br)cc3)c2c1`, the Efficacy [2] is reported as 830%, the solubility [3] is reported as “Soluble” and the solubility [4] is reported as “Soluble”. For the same molecule, the Activity [5] was “Active” and the solubility [6] was “Soluble”.
